TRPC6 inhibitor: blocks the mouse TRPC6 cation channel. AID 2553. hit rate 1.1% among 310,000. HEK293-TRPC6, membrane potential dye, ACh-evoked depolarization; active compounds read low. B-score at 10 µM;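 active means B-score under library mean minus 3 SD, initial fluorescence not abnormally high, positive integrated signal ratio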;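 further: B-score derived from integrated fluorescence ratio over the kinetic read; more negative B-score means stronger inhibition of depolarization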
Target sequence (Q61143 whole entry, looked up): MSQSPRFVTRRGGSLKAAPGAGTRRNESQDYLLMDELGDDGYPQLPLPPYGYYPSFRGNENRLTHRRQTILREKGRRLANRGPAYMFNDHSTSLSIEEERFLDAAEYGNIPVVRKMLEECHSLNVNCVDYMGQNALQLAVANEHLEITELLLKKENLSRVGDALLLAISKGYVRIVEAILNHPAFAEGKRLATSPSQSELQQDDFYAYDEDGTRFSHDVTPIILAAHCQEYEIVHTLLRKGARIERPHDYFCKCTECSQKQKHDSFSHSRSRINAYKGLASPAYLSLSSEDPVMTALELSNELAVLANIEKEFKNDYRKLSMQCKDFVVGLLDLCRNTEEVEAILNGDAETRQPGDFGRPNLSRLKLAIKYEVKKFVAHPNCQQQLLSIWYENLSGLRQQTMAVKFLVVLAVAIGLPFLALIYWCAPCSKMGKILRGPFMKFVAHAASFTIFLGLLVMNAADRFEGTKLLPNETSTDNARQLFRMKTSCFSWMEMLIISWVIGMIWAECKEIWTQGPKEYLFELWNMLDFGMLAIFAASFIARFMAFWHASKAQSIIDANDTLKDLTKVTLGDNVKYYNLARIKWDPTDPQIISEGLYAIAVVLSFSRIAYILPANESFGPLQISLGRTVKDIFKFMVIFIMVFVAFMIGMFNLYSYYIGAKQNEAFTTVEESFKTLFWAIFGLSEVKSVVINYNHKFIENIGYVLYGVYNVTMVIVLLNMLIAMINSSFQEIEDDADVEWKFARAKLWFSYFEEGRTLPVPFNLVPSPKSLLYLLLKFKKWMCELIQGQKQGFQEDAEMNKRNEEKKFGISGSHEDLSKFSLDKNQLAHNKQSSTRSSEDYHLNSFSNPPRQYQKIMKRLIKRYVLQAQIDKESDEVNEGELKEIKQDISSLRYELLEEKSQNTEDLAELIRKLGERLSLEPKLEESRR
TRPC4 block: inhibitors of mouse TRPC4 channel; Q9QUQ5; HEK293 TRPC4beta/mu-opioid, DAMGO-evoked Fluo4 calcium flux; active compounds read low; B-score at 10 µM; hit rate 0.39% among 300,000; AID 2247;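 active means B-score over 3 SD under the library average, no early fluorescence shift, positive overall ratio signal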
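Assay system: HEK293 cells with stable TRPC4beta plus mu-opioid receptor expression; Probe or stimulus: DAMGO in two steps, submaximal then maximal; Dosing: single-point compound dosing; Measured by: Fluo4 calcium-dye fluorescence, kinetic read; Read-out basis: B score from integrated Fluo4 fluorescence ratio.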
TRPC6 act: activators of mouse TRPC6 channel; HEK293-TRPC6 membrane potential dye fluorescence; active compounds read high; AID 2550; hit rate 0.13% among 310,000; B-score at 10 µM; Q61143;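 active means B-score of the integrated fluorescence ratio above library mean plus 3 SD, and starting fluorescence ratio within library mean plus 5 SD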;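 further: higher score means more depolarization so channel activation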
TRPC4 potent: allosteric potentiators of mouse TRPC4 channel; B-score at 10 µM; hit rate 0.42% among 310,000; HEK293 TRPC4beta/mu-opioid, DAMGO EC20, Fluo-4 Ca2+ flux; active compounds read high; Q9QUQ5;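 active means B-score of calcium response area above 5 SD of library B-scores, with initial fluorescence ratio within 5 SD of library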
TRPC4 act: activators of mouse TRPC4 channel | Q9QUQ5 | HEK293 TRPC4beta/mu-opioid, Fluo4 calcium fluorescence; active compounds read high | B-score at 10 µM | hit rate 0.49% among 310,000 | AID 2237;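 active means B-score above 5 SD of library B-scores, and initial fluorescence ratio not above library mean plus 5 SD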;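 further: positive B-score marks a calcium rise read as TRPC4 activation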
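System: HEK293 cells stably co-expressing mouse TRPC4beta and mu-opioid receptor; Schedule: Fluo4 dye loading 45 min at room temperature, 110 s recording; Detection: Fluo4 fluorescence, kinetic; Evaluation: B-scored integrated calcium fluorescence ratio; Controls: buffer (low) and maximal DAMGO (high).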
Numbers stand for hits; i = inactive. In the library only some 2.3% were active in any assay of this set; here they are far more common.

SMILES	TRPC6 inhibitor	TRPC4 block	TRPC6 act	TRPC4 potent	TRPC4 act
O=C(CSc1nc(-c2ccccc2)nc2ccccc12)Nc1nccs1	i	i	i	i	i
O=C(COC(=O)c1cc2c(s1)CCCCC2)NC1CCS(=O)(=O)C1 (stereo unspecified)	i	i	i	88	i
CCOC(=O)C1(CC2CCCCO2)CCN(Cc2cccnc2)CC1 (stereo unspecified)	i	i	i	i	i
Cc1cccc(C)c1N1CCN(C(=O)c2ccc3c(c2)OCO3)CC1	i	i	i	i	i
Cc1ccccc1N(C(=O)c1snc(C(N)=O)c1N)C(C)C(=O)NC1CCCCC1 (stereo unspecified)	i	-6	i	i	i
CCc1cc(=O)oc2c(CNCc3ccccc3F)c(O)c(Cl)cc12	i	i	i	17	i
CC[n+]1c(/C=C/c2ccc(N(C)C)cc2)ccc2ccccc21	i	i	i	i	i
CCNC(=O)CC1SC(=Nc2ccc(C)cc2)N(CC)C1=O (stereo unspecified)	i	i	i	i	i
CCOC(=O)C1=C(C)NC(C)=C(C(=O)OCC)C1c1cccs1	i	i	i	i	i
COc1cc(/C=C2\SC(=O)N(c3ccccc3Cl)C2=O)cc([N+](=O)[O-])c1O	i	-9	i	i	i
O=C(Nc1nc2c(s1)CN(Cc1ccccc1)CC2)c1c(F)cccc1F	i	i	i	17	i
CSc1cccc(NC(=O)N2CCN(C)CC2)c1	i	i	i	28	i
COc1ccc(Nc2nnc(-c3ccc(C(=O)NCCO)cc3)c3ccccc23)cc1	i	i	i	i	i
N#Cc1c(-c2ccccc2)c(-c2ccccc2)n(Cc2ccco2)c1NC(=O)c1cccs1	i	i	i	i	i
CCCC(=O)Nc1nc(C)c(-c2csc(Nc3ccccc3C)n2)s1	i	i	i	i	i
CCN(CC)CCCNC(=O)CCC(=O)Nc1ccc2nc(N3CCCCC3)cc(C)c2c1	i	i	i	i	i
N=C1C(c2nc3ccccc3s2)=C(O)CN1Cc1ccccc1	i	i	i	i	i
O=C(CCN1CCN(Cc2ccccc2)CC1)Nc1cccc(Br)c1	i	i	i	20	i
COc1ccc(C2C(C#N)=C(N)N(c3sc4c(c3C#N)CCCC4)C3=C2C(=O)CC(C)(C)C3)cc1 (stereo unspecified)	i	-5	i	i	i
CN(Cc1ccccc1)C(=O)c1cn(C)c2ccc(S(=O)(=O)N3CCCC3)cc2c1=O	i	i	i	12	i
CCN(CC)CCCN1CC(O)=C(c2nc3ccccc3s2)C1=N	i	i	i	12	i
CSCCNC(=O)c1ccc(OC2CCN(CCc3ccccc3)CC2)cc1	i	-6	i	i	i
CCOc1ccc(N2C(=O)C3=C(C(c4ccc(Cl)cc4)=NCCN3)C2c2cccnc2)cc1 (stereo unspecified)	i	i	i	i	i
CN(CCNC(=O)c1ccc(/C=N/O)nc1)Cc1ccccc1	i	i	i	22	i
CN1CCN(c2nc3c(c(=O)n(C)c(=O)n3C)n2Cc2ccccc2)CC1	i	i	i	i	i
SMILES	TRPC6 inhibitor	TRPC4 block	TRPC6 act	TRPC4 potent	TRPC4 act
COc1ccc(C(=O)NN(C)c2nc(C(F)(F)F)nc3ccccc23)cc1	i	i	i	i	i
CCc1ccc(OCCOCC(O)CNC2CCCC2)cc1 (stereo unspecified)	i	-5	i	i	i
CCn1c2ccccc2c2cc(CNCCCN3CCOCC3)ccc21	-6.26	i	i	i	i
Cn1c(C(=O)NCCN2CCOCC2)cc2c(=O)n3ccccc3nc21	i	i	i	i	i
CCN1CCN(c2ccc(S(=O)(=O)N3CCOCC3)cc2NC(=O)/C=C/c2ccc(OC)cc2OC)CC1	i	i	i	i	101
Cc1ccc(N(C(=O)c2snc(C(N)=O)c2N)C(C(=O)NCC2CCCO2)c2ccc(C)o2)c(C)c1 (stereo unspecified)	i	-7	i	i	i
Clc1cccc(OCCCN2CCCC2)c1Cl	i	i	i	i	i
CCOC(=O)c1c(CSC(=N)N)n(-c2ccccc2)c2cc(Br)c(OC(C)=O)cc12	i	i	i	14	i
CCOC(=O)C1CCN(c2ncnc3c(C)csc23)CC1	i	i	i	i	i
O=C(Nc1nnc(-c2ccc3c(c2)CCCC3)o1)c1ccccc1	i	i	i	i	66
Cc1nn(C)c(=O)n1-c1ccc(Oc2ccccc2)cc1	i	i	i	i	i
CCCCN(CC)CCNC(=S)Nc1ccc2nc(N3CCN(C)CC3)cc(C)c2c1	i	i	i	i	66
O=C(Nc1ccc(Cl)c([N+](=O)[O-])c1)C(NCCCO)c1ccccc1 (stereo unspecified)	i	i	i	i	i
COc1ccc(-n2c(C)cc(C(=O)Cn3nnc4ccccc4c3=O)c2C)cc1	i	i	i	i	i
CCOC(=O)c1sc(=S)n(-c2ccccc2)c1SC	i	i	i	i	i
Oc1c(Cl)cc(Cl)cc1Sc1cc(Cl)cc(Cl)c1O	-8.38	i	i	i	86
CCOC(=O)C1CCN(c2nc3cc(OC)ccc3cc2C#N)CC1	i	i	i	i	i
CN1CCC(=O)N([C@H](CSc2ccc(Br)cc2)Cc2ccccc2)CC1	i	i	i	i	79
O=C(Nc1ccccc1Oc1cccnc1)C1CCCN(Cc2cccc(Cl)c2)C1 (stereo unspecified)	i	-6	i	i	i
CCn1c2ccccc2c2cc(CNCc3ccc(OC)cc3OC)ccc21	i	i	i	i	66
CCN(CC(=O)Nc1c(F)cccc1F)C(=O)c1ccc(COc2ccccc2)o1	i	i	i	i	i
COc1ccc(C(c2c(O)ccc3ccccc23)N2CCOCC2)c(OC)c1 (stereo unspecified)	i	-6	i	i	i
Cc1ccccc1Cn1ccc(NC(=O)c2cnn3cccnc23)n1	i	i	i	i	i
O=C(NC1CCOC1)c1ccc(OC2CCN(CCc3ccccc3)CC2)cc1 (stereo unspecified)	i	i	i	i	i
CCC(C)N(C(=O)Cn1nnc2ccccc21)C(C(=O)Nc1ccc(F)cc1)c1cccc(OC)c1 (stereo unspecified)	i	i	13.6	i	i
O=C(c1c(O)c2ccccc2oc1=O)C1CCCCC1	i	i	i	i	i
NC(=O)c1nsc(C(=O)N(Cc2ccc(F)cc2)C(C(=O)NCC2CCCO2)c2ccc(O)cc2)c1N (stereo unspecified)	i	-10	i	i	i
COc1ccc(C)cc1N(C(=O)c1snc(C(N)=O)c1N)C(C(=O)NC1CCCC1)c1ccc(F)cc1 (stereo unspecified)	i	-11	i	i	i
Cc1ccc(C)c(NS(=O)(=O)c2cc(C(=O)NCc3ccccn3)ccc2Cl)c1	i	i	i	i	i
Cc1cc(NC(=O)c2cnn3cccnc23)nn1CC(=O)Nc1cccnc1	i	i	i	150	51
